Our source for the inhibition values is PubChem BioAssay AID743061 (The Scripps Research Institute Molecular Screening Center, 2013).

For this test, the target named is Methionine--tRNA ligase, mitochondrial (Homo sapiens) (UniProt Q96GW9). Briefly: human mtMetRS tRNA charging inhibition – biochemical, radioactivity, round 1, selectivity assay for T. brucei MetRS inhibitor project, late-stage follow-up (AID 743061).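 Further: 0% = DMSO with full reaction and 100% = DMSO wells lacking tRNA.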 The settings on record: recombinant human mtMetRS, [3H]Met tRNA charging, at 10 µM, stronger effect = higher value. The essentials:
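System: human mitochondrial MetRS enzyme / Buffer or medium: pH 8.0 reaction buffer containing 2.5 mM ATP / Probe or stimulus: 240 nM [3H]methionine with bulk E. coli tRNA acceptor / Doses: 10 and 1 µM / Times: 15 min compound–enzyme preincubation, then 1 h reaction at room temperature / Detection: scintillation counts of TCA-precipitated charged tRNA on filters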
With `O=C(Cn1cc(C(=O)C(=O)N2CCOCC2)c2ccccc21)Nc1cccc(C(F)(F)F)c1`, the inhibition (in general, the drop in the measured response relative to a control, in per cent) was -6.56%.
The result for `CC(C)(C)[C@@H]1C=C(C(=O)NCc2nc3ccccc3[nH]2)O[C@H](OCc2ccc(CO)cc2)C1` reads -5.44%.
The result for `O=C(CSC1CC(=O)N(c2cccc(Cl)c2)C1=O)Nc1ccc(Br)cc1` (stereo not drawn) reads 1.19%; that for `Cn1c(CCNC(=O)c2ccc(Cl)cc2)nc2ccccc21`, 12.5%.
The result for `O=C(NCCc1nc2ccccc2[nH]1)c1ccc(Cl)c([N+](=O)[O-])c1` reads 25.5%; that for `O=C(NCc1nc2ccccc2[nH]1)C1=C[C@@H](c2ccc3c(c2)OCO3)C[C@@H](OCCCCO)O1`, -0.58%; that for `Cc1cccc2[nH]c(CCN(C)C(=O)c3cccc(C4CCNC4)c3)nc12` (stereo not drawn), -5.77%.
On to `O=C(NCc1nc2ccccc2[nH]1)C1=C[C@H](c2ccc(Br)cc2)C[C@H](OCc2ccc(CO)cc2)O1`, for which the inhibition is 17.2%.
The result for `O=C(Cn1cc(C(=O)C(=O)N2CCOCC2)c2ccccc21)NCC1CCCO1` (stereo not drawn) reads 5.42%; that for `COc1ccc(NC(=O)CSc2nnc3c4cc(C)ccc4n(C)c3n2)cc1`, 8.46%.
As to `O=C(NCc1nc2ccccc2[nH]1)C1=C[C@@H](c2ccccc2)C[C@@H](OCc2ccc(CO)cc2)O1`, the inhibition was 15.8%.
Take `O=C1CC(NCCc2ccccc2)C(=O)N1c1ccc(Br)cc1` (stereo not drawn): the inhibition amounted to 6.62%.
The result for `O=C(CCC(=O)Nc1cccc([N+](=O)[O-])c1)NN=Cc1cccs1` reads -14.1%; that for `CCN(CC)C(=O)C(=O)c1cn(CC(=O)Nc2ccccc2OC)c2ccccc12`, -1.19%.
The result for `COc1ccc(NC(=O)C2CC(=O)n3c(nc4ccccc43)N2)cc1` (stereo not drawn) reads -2.5%; that for `COc1ccc(CCN(C(=S)Nc2ccccc2)C2CC(=O)N(c3ccc(Cl)cc3)C2=O)cc1` (stereo not drawn), 61.9%; that for `CCCCn1c(CCNC(=O)c2ccc(F)cc2)nc2ccccc21`, 5.87%.
As to `O=C(NCc1nc2ccccc2[nH]1)C1=C[C@H](c2ccc3c(c2)OCO3)C[C@H](OCCCCO)O1`, the inhibition was found to be 10.2%.
